Experimental data taken from PubChem BioAssay.
The source made the active and inactive calls.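 The calls were made as follows, unless noted: active = Her2 level under about 52% in both replicate screens, with viability over 70% of control (limit read from the data); inconclusive = Her2 under the limit in one screen only, or viability under 70%; inactive = Her2 level above the set limit.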

Experiments:
[1] = Her2 expression decrease, cell viability multiplex – SKBR3 breast tumor cells, AlphaScreen, ATP viability, primary screen (AID 461); settings: SKBR3 Her2 protein level, 18-24 h, measured here: SKBR3 viability, ATP luminescence, at 10 µM;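 as to Her2 level: lower value means less Her2 protein in the cells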;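 as to viability: percent of carrier control wells set as 100% viability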
[2] = biological target: Receptor tyrosine-protein kinase erbB-2 (Homo sapiens) (UniProt P04626); assay: as above; settings: 18-24 h, at 10 µM, stronger effect = lower value
Sequence of Receptor tyrosine-protein kinase erbB-2 (Homo sapiens) (P04626 whole entry, looked up): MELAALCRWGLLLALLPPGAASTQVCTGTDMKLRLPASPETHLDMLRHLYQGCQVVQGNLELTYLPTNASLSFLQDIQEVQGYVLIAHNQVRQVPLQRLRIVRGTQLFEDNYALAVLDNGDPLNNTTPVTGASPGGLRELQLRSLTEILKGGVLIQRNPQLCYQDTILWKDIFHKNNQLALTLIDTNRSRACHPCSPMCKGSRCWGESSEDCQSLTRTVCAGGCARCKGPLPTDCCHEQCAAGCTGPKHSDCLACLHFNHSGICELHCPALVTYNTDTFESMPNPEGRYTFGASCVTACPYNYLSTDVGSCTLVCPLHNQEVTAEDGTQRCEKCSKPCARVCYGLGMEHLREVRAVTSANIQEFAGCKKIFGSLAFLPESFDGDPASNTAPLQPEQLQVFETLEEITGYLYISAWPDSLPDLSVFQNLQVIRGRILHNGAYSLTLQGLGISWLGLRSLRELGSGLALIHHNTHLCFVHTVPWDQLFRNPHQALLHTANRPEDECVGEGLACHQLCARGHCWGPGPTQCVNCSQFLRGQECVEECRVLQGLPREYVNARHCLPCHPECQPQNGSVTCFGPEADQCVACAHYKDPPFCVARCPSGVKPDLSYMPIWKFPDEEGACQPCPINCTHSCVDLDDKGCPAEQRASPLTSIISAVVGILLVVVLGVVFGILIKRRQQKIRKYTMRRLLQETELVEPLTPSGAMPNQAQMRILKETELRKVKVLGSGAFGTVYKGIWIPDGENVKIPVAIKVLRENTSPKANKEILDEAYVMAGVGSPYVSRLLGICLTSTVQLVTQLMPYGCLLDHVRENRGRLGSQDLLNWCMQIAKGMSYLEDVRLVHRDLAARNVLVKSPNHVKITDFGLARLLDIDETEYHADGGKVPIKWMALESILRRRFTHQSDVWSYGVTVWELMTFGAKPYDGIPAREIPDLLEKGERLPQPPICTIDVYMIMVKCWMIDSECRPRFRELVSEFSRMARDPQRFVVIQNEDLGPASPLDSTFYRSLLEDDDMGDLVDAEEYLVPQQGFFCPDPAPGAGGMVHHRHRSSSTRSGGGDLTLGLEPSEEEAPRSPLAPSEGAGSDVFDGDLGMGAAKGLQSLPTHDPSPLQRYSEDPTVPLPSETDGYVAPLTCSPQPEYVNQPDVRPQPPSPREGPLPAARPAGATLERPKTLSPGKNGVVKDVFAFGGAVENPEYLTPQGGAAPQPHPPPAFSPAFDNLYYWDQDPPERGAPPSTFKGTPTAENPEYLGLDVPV

[3] = reduced viability of SK-BR-3 breast cancer cells – cell-based, 24 h, human, pilot screen (AID 572;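 active = viability at or below 10% of carrier control in both of two separate runs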;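 also: compound exposure lasted between 18 and 24 h rather than exactly 24 h; 100% = carrier-treated control wells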); settings: SK-BR-3 viability, CellTiter-Glo luminescence, at 10 µM, stronger effect = lower value
[4] = HUVEC growth inhibition – cell-based, human, primary screen (AID 575;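 active = viability at or below 30% in both replicate assays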;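 also: 100% = median of untreated cell wells with 0.1% DMSO on each plate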); settings: HUVEC proliferation, CellTiter-Glo luminescence, 72 h; at 10 µM; stronger effect = lower value
Method in brief: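 Test system: primary human umbilical vein endothelial cells. Quantity: 1250 cells/well. Compound: single 10 µM dose, 0.1% DMSO, from 5x medium stock. Timing: 72 h treatment at 37 °C. Detection: ATP-based CellTiter-Glo luminescent read. Benchmarks: vehicle and MePR control wells. Format: 384-well plates coated with collagen.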

[5] = H69AR cell proliferation blockers – human, duplicate replicates, primary screen (AID 580;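 active = viability at or under a set limit in both replicates, limit being median viability minus 3 SD, cut at about 48% in these data, passing the limit was not always enough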;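 also: 100% = mean luminescence of untreated wells and 0% = no signal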); settings: H69AR lung tumor cells viability, ATP luminescence, 72 h; at 10 µM; stronger effect = lower value
[6] = MRP1 drug-resistance reversers in H69AR cells – cell-based, doxorubicin co-treatment, pilot screen (AID 601;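 active = viability loss from added drug above about 55%, and viability with drug at most 40%, in both replicates, limit read from the data, passing the limit was not always enough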); settings: CellTiter-Glo, 72 h, at 10 µM; for differential viability (reversal): stronger effect = higher value
[7] = yeast transport mutant growth inhibition pilot in 384-well plates, post-Golgi transport modulator project (AID 636; in the data active = inhibition above about 31%); settings: absorbance 615 nm, about 18 h, stronger effect = higher value
[8] = growth suppression of yeast trafficking mutant, preliminary HTS, modulators of trafficking downstream of Golgi apparatus project, 1536-format plate, OD 615 nm (AID 637; in the data active = inhibition above about 30%); settings: yeast transport mutant growth, absorbance 615 nm, 18 h; stronger effect = higher value
[9] = H69AR cells + 2 uM doxorubicin, measured here: viability with 2 uM doxorubicin, stronger effect = lower value
[10] = H69AR cells, compound alone cytotoxicity

| Structure (SMILES) | viability [1] [%] | Her2 level [2] | viability [3] | viability [4] | viability [5] | differential viability (reversal) ([6]; H69AR cells + 2 uM doxorubicin) | viability [6, 9] [%] | viability [6, 10] [%] | inhibition [7] | inhibition [8] |
| --- | --- | --- | --- | --- | --- | --- | --- | --- | --- | --- |
| COc1ccc(NC(=O)C(C)NS(=O)(=O)c2ccccc2)cc1Cl (stereo not given) | 92 | 99% (inactive) | 92% (inactive) | 98.4% (inactive) | 97.7% (inactive) | 6.73% (inactive) | 91 | 97.7 | -3.87% (inactive) | -6.19% (inactive) |
| CCSc1oc(-c2cccs2)nc1S(=O)(=O)c1ccccc1 | 93.5 | 104% (inactive) | 93.5% (inactive) | 59.9% (inactive) | 82% (inactive) | 5.72% (inactive) | 76.3 | 82 | -5.33% (inactive) | 1.83% (inactive) |
| CCC(=O)N1CCNC(=O)C1CC(=O)Nc1ccc(C)c(Cl)c1 (stereo not given) | 97 | 122% (inactive) | 97% (inactive) | 94.2% (inactive) | 95.8% (inactive) | 4.98% (inactive) | 90.8 | 95.8 | -2.8% (inactive) | -0.48% (inactive) |
| Clc1ccc(Cn2ncc3c(NCc4cccnc4)ncnc32)cc1 | 77.5 | 86% (inactive) | 77.5% (inactive) | 90.5% (inactive) | 92% (inactive) | -4.09% (inactive) | 96.1 | 92 | -0.53% (inactive) | 3.77% (inactive) |
| CCCCSCCCNC(=O)CS(=O)Cc1nc(-c2cccc(C)c2)oc1C (stereo not given) | 98.5 | 76% (inactive) | 98.5% (inactive) | 91.9% (inactive) | 87.5% (inactive) | -3.76% (inactive) | 91.2 | 87.5 | -1.58% (inactive) | -1% (inactive) |
| Nc1sccc1C(=O)c1ccccc1 | 85.5 | 118% (inactive) | 85.5% (inactive) | 82.6% (inactive) | 88.5% (inactive) | -2.76% (inactive) | 91.2 | 88.5 | -1.87% (inactive) | -0.16% (inactive) |
| COc1cc(Cl)c(C)cc1NC(=O)COC(=O)c1cnc(C)cn1 | 108 | 110% (inactive) | 108% (inactive) | 95.1% (inactive) | 97% (inactive) | -2.33% (inactive) | 99.3 | 97 | -4.25% (inactive) | -0.95% (inactive) |
| COc1ccc(Cc2nnc(NC(=O)Cc3cccs3)s2)cc1 | 104 | 112% (inactive) | 104% (inactive) | 103% (inactive) | 106% (inactive) | 5.58% (inactive) | 101 | 106 | 0.41% (inactive) | -4.29% (inactive) |
| Cc1csc2nc3ccccc3c(=O)n12 | 100 | 91% (inactive) | 100% (inactive) | 103% (inactive) | 94.7% (inactive) | 1.49% (inactive) | 93.2 | 94.7 | -1.84% (inactive) | 1.31% (inactive) |
| O=C(CCNS(=O)(=O)c1ccc(Cl)cc1)NCc1ccccn1 | 97.5 | 75.5% (inactive) | 97.5% (inactive) | 81.4% (inactive) | 89.7% (inactive) | -6.95% (inactive) | 96.7 | 89.7 | -5.26% (inactive) | -1.83% (inactive) |
| COc1ccc(-c2cc3nc4n(c(=O)c3s2)CCC4)cc1 | 129 | 101% (inactive) | 129% (inactive) | 103% (inactive) | 84.1% (inactive) | -4.84% (inactive) | 88.9 | 84.1 | -5% (inactive) | 3.44% (inactive) |
| CCOc1ccc(C(=O)OCc2nnc(-c3cccs3)o2)cc1OC | 106 | 96% (inactive) | 106% (inactive) | 116% (inactive) | 99.9% (inactive) | 25.9% (inactive) | 74 | 99.9 | -3.12% (inactive) | 2.38% (inactive) |
| O=C(CCCn1ncn2c(cc3occc32)c1=O)N1CCc2ccccc2C1 | 126 | 90.5% (inactive) | 126% (inactive) | 83.8% (inactive) | 84.7% (inactive) | -5.79% (inactive) | 90.5 | 84.7 | -4.21% (inactive) | -6.73% (inactive) |
| COCCN(C(=O)c1csnn1)C(C(=O)NC(C)(C)C)c1cccc(OC)c1 (stereo not given) | 89.5 | 91% (inactive) | 89.5% (inactive) | 120% (inactive) | 97.9% (inactive) | 0.985% (inactive) | 96.9 | 97.9 | -4.4% (inactive) | 0% (inactive) |
| CCC1(C)Cc2c(C#N)c(N)n(N)c(=S)c2CO1 (stereo not given) | 102 | 97.5% (inactive) | 102% (inactive) | 85.1% (inactive) | 81.7% (inactive) | -7.55% (inactive) | 89.3 | 81.7 | 0.91% (inactive) | -2.13% (inactive) |
| CCOC(=O)N1CCN(C(=O)CCc2c(C)nc3c(c(C)nn3-c3ccc(C)c(C)c3)c2C)CC1 | 92 | 88.5% (inactive) | 92% (inactive) | 82% (inactive) | 86.2% (inactive) | 6.21% (inactive) | 80 | 86.2 | -1.71% (inactive) | -7.64% (inactive) |
| CCN(CCO)C1CC(=O)N(c2ccccc2C)C1=O (stereo not given) | 95 | 93.5% (inactive) | 95% (inactive) | 105% (inactive) | 101% (inactive) | 24.2% (inactive) | 76.7 | 101 | -9.46% (inactive) | -2% (inactive) |
| O=C(NCC(c1cccnc1)N1CCN(c2ccccc2)CC1)c1ccc2c(c1)OCO2 (stereo not given) | 92 | 94% (inactive) | 92% (inactive) | 105% (inactive) | 90.8% (inactive) | -7.41% (inactive) | 98.2 | 90.8 | -4.46% (inactive) | 12.9% (inactive) |
| O=C1CC(c2ccccc2)n2nc(NC(=O)c3ccccn3)nc2N1 (stereo not given) | 104 | 78% (inactive) | 104% (inactive) | 84.3% (inactive) | 66.2% (inactive) | -18.7% (inactive) | 84.9 | 66.2 | -4.59% (inactive) | 4.6% (inactive) |
| CC(C)C(=O)Nc1cccc(NC(=O)c2cccnc2)c1 | 102 | 98.5% (inactive) | 102% (inactive) | 107% (inactive) | 97.9% (inactive) | -1.67% (inactive) | 99.6 | 97.9 | -2.63% (inactive) | 4.1% (inactive) |
| Nc1cc(C(=O)O)ccc1Nc1ccc(F)c(F)c1 | 88 | 112% (inactive) | 88% (inactive) | 89.2% (inactive) | 105% (inactive) | 10.3% (inactive) | 94.3 | 105 | 2.4% (inactive) | 4.75% (inactive) |
| Cn1c(=O)[nH]c(=O)c2c1nc(N1CCNCC1)n2CCOc1ccccc1 | 79.5 | 108% (inactive) | 79.5% (inactive) | 81.1% (inactive) | 82% (inactive) | -8.6% (inactive) | 90.6 | 82 | 4.32% (inactive) | 10.8% (inactive) |
| CCOc1cccc(C(=O)N(Cc2ccc(F)cc2)C2CCS(=O)(=O)C2)c1 (stereo not given) | 97 | 98% (inactive) | 97% (inactive) | 100% (inactive) | 86.3% (inactive) | -3.54% (inactive) | 89.9 | 86.3 | -1.82% (inactive) | -2.33% (inactive) |
| CC(C)N1C(=O)C2C(C(=O)NC3CCCCC3)C3C=CC2(O3)C1C(=O)NC1CCCC1 (stereo not given) | 94.5 | 87% (inactive) | 94.5% (inactive) | 107% (inactive) | 109% (inactive) | 15.9% (inactive) | 93.5 | 109 | -4.67% (inactive) | -1.11% (inactive) |
| Cc1ccc2nc(NC(=O)C3CCCN(S(=O)(=O)c4cnc[nH]4)C3)sc2c1 (stereo not given) | 96.5 | 92% (inactive) | 96.5% (inactive) | 98% (inactive) | 81.9% (inactive) | -9.05% (inactive) | 90.9 | 81.9 | -2.67% (inactive) | -3.11% (inactive) |
| Cc1cccc(C)c1NC(=O)CC(NCc1ccco1)C(=O)O (stereo not given) | 116 | 85% (inactive) | 116% (inactive) | 118% (inactive) | 109% (inactive) | 13.5% (inactive) | 95.8 | 109 | -7.7% (inactive) | -2.67% (inactive) |
| O=C(CN1C(=O)c2ccccc2S1(=O)=O)NCc1ccccn1 | 94 | 92% (inactive) | 94% (inactive) | 86.1% (inactive) | 98.5% (inactive) | 0.67% (inactive) | 97.8 | 98.5 | -1.43% (inactive) | 1.11% (inactive) |
| C=C(c1cccc2ccccc12)P(=O)(O)O | 116 | 99.5% (inactive) | 116% (inactive) | 104% (inactive) | 92.9% (inactive) | 6.39% (inactive) | 86.5 | 92.9 | -6.45% (inactive) | 4.75% (inactive) |
| CCCN1CCN(CCCNC(=O)C2CCCN(c3nc4ccc(OCC)cc4s3)C2)CC1 (stereo not given) | 85.5 | 118% (inactive) | 85.5% (inactive) | 74.8% (inactive) | 87.3% (inactive) | -1.46% (inactive) | 88.8 | 87.3 | -5.39% (inactive) | 0.83% (inactive) |
